According to PMC12064631 (Clinical Pharmacokinetics, 2025):
pEC50, pIC50: −log10 of the molar value. Where “and” joins values, the source holds several entries; their conditions need not be identical. Identical values can stand only once. Like-named read-outs stand apart in the source and are kept apart here. Blank lines part the entries; values can stand above or below the compound they belong to.

Columns and labels:
[1] = tested on: fibroblast activation protein; conditions: cited from earlier work
[2] = format: in vivo, human (Chinese patients with type 2 diabetes); conditions: for AUC(0-inf) / AUC(0-t) / AUC / Tmax / Vd/F / half-life / k el / Cmax: human, plasma; for AUC(0-inf) / AUC(0-t) / AUC / Tmax / Vd/F / half-life / k el: oral; for AUC(0-inf): AUCinf; for AUC(0-inf) / AUC(0-t) / AUC / Vd/F / half-life / k el / %AUC_ex,ss / CLss/F / Cmin,ss / %AUC_ex / CL/F: mean (SD); for AUC(0-t): AUClast; for AUC: AUCtau; for Tmax: median (range); for Vd/F: Vz/F; for k el: λz; for Cmax: po
In short: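 Fasting oral tablets of 50, 100 or 200 mg were given once daily on days 1 and 3–9 (eight doses). Plasma was spun at 1700 ± 50 g, 4 °C, 10 min, acidified with 50% acetic acid (1:100) and stored ≤ –60 °C. Analysis was by validated LC-MS/MS (1.00–2000 ng/mL; LLOQ 1.00 ng/mL). Individual parameters and accumulation ratio came from noncompartmental analysis using actual sampling times.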

DPP-4 [3] = target: T1, DPP-4 (Homo sapiens, UniProt P27487); assay: PK-PD relationship between DPP-4 inhibition and DBPR108 exposure; format: in vivo, human (Chinese patients with type 2 diabetes)
In short: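 Each patient's plasma drug level (LC-MS/MS) was paired with plasma DPP-4 % inhibition, after one dose and after repeated once-daily oral dosing at 50–200 mg. Linear correlation with exposure was assessed, and inhibition versus concentration was fitted with an Emax model giving Emax and EC50. Only patients with evaluable PK and PD data were included.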

[4] = single dose of 100 mg, healthy subjects, cited from earlier work
[5] = tested on: DPP-4 activity in the plasma; conditions: plasma of humans, rodents, dogs, and monkeys, range over species; cited from earlier work
diet-induced obese mice = conditions: DBPR108 in combination with metformin; cited from earlier work
DPP‐9 = conditions: cited from earlier work
active GLP-1 = assay: Plasma active GLP-1 level after single and multiple doses of DBPR108; format: in vivo, human (Chinese patients with type 2 diabetes); conditions: for Emax,GLP-1 (active GLP-1): mean (SD)
In short: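 Patients with type 2 diabetes, 10 per group, received oral tablets of 50, 100 or 200 mg fasting, once daily on days 1 and 3–9. Plasma was spun at 1300 ± 50 g, 2–8 °C, 10 min and stored ≤ –60 °C. Active GLP-1 was measured by MSD V-PLEX kit (LLOQ 0.182 pM). Emax and time to Emax were taken per group, and correlation with exposure was checked.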

DPP‐8 = conditions: cited from earlier work
Safety assessment = format: in vivo, human (Chinese patients with type 2 diabetes)
In short: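 Treatment-emergent adverse events were recorded as a secondary outcome in all patients dosed at least once. Dosing was oral tablets of 50, 100 or 200 mg, fasting, once daily on days 1 and 3–9. Patients were grouped by the dose actually received.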

DPP-4 [6] = target: T1, DPP-4; assay: Inhibition of plasma DPP-4 activity after single and multiple doses of DBPR108; format: in vivo, human (Chinese patients with type 2 diabetes)
In short: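 Chinese adults with type 2 diabetes (HbA1c 7.0–9.5%, BMI 19–35 kg/m2), 10 per group. Oral tablets of 50, 100 or 200 mg were given fasting, once daily on days 1 and 3–9. Plasma was spun at 1300 ± 50 g, 2–8 °C, 10 min and stored ≤ –60 °C. DPP-4 activity was read on a microplate reader (LLOQ 21.23 μU/mL), with % inhibition taken from baseline.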

DPP‐4 = conditions: cited from earlier work
DPP‐2 = conditions: cited from earlier work
[7] = large clinical trials, rare; cited from earlier work
DPP-4 [8] = conditions: 168 h post single dose of 25 mg, healthy Japanese subjects; cited from earlier work
[9] = 50 mg, multiple doses 50 mg once daily
[10] = 100 mg, multiple doses 100 mg once daily
[11] = 200 mg, multiple doses 200 mg once daily
[12] = multiple doses 50 mg once daily
[13] = multiple doses 100 mg once daily
[14] = multiple doses 200 mg once daily
[15] = single dose and multiple doses, 50 mg to 200 mg, linear regression
[16] = multiple doses, range over 50-200 mg groups

T1 sequence (P27487 39-766): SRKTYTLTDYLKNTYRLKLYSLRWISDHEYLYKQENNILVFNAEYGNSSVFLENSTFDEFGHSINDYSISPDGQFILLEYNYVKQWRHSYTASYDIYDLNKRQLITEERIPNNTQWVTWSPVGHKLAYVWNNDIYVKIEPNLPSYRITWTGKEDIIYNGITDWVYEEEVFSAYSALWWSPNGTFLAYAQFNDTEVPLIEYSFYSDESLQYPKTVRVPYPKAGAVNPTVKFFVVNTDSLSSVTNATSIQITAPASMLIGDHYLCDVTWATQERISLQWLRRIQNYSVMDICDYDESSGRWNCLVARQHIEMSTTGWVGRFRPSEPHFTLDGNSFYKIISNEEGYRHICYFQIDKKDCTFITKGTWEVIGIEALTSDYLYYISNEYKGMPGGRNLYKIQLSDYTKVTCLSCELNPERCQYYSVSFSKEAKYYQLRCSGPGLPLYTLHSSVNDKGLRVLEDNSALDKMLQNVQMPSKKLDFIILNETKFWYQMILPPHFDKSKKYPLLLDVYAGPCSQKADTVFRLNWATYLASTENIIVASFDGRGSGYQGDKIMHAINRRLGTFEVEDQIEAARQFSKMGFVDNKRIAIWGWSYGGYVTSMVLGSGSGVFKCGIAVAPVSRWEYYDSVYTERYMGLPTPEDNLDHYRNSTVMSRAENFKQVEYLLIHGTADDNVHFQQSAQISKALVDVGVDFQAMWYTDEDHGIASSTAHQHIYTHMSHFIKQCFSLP

Dose proportionality of exposure (power model) ([2]; 50 mg to 200 mg, single dose and multiple doses): increased dose proportionally
Steady state achieved on ([2]; dosing on days 1 and 3-9): 7 days
AUC(0-inf) ([2]; 50 mg, single dose 50 mg): 792 ng·h/mL
AUC(0-t) ([2]; 50 mg, single dose 50 mg): 780 ng·h/mL
AUC ([2]; 50 mg, single dose 50 mg): 770 ng·h/mL
Tmax ([2]; 50 mg, single dose 50 mg): 1.5 h
Vd/F [2, 9]: 806 L
Vd/F ([2]; 50 mg, single dose 50 mg): 479 L
half-life ([2]; 50 mg, t½, single dose 50 mg): 5 h
half-life ([2]; 50 mg, t½,ss, multiple doses 50 mg once daily): 8 h
k el [2, 9]: 3.56e-05 s⁻¹
k el ([2]; 50 mg, single dose 50 mg): 5e-05 s⁻¹
AUC(0-inf) ([2]; 100 mg, single dose 100 mg): 1530 ng·h/mL
AUC(0-t) ([2]; 100 mg, single dose 100 mg): 1500 ng·h/mL
AUC ([2]; 100 mg, single dose 100 mg): 1450 ng·h/mL
Tmax ([2]; 100 mg, single dose 100 mg): 4.5 h
Vd/F [2, 10]: 896 L
Vd/F ([2]; 100 mg, single dose 100 mg): 1010 L
half-life ([2]; 100 mg, t½, single dose 100 mg): 9.6 h
half-life ([2]; 100 mg, t½,ss, multiple doses 100 mg once daily): 7.4 h
k el [2, 10]: 4.03e-05 s⁻¹
k el ([2]; 100 mg, single dose 100 mg): 3.61e-05 s⁻¹
AUC(0-inf) ([2]; 200 mg, single dose 200 mg): 3400 ng·h/mL
AUC(0-t) ([2]; 200 mg, single dose 200 mg): 3280 ng·h/mL
AUC ([2]; 200 mg, single dose 200 mg): 3120 ng·h/mL
Tmax ([2]; 200 mg, single dose 200 mg): 4.5 h
Vd/F [2, 11]: 894 L
Vd/F ([2]; 200 mg, single dose 200 mg): 1070 L
half-life ([2]; 200 mg, t½, single dose 200 mg): 12.3 h
half-life ([2]; 200 mg, t½,ss, multiple doses 200 mg once daily): 10.2 h
k el [2, 11]: 2.69e-05 s⁻¹
k el ([2]; 200 mg, single dose 200 mg): 2.78e-05 s⁻¹
Cmax ([2]; 50 mg): 151 ng/mL
Cmax ([2]; 100 mg): 239 ng/mL
Cmax ([2]; 200 mg): 474 ng/mL
%AUC_ex,ss [2, 12]: 4.48 (4.09) %
CLss/F [2, 12]: 76.0 (23.3) L/h
Cmin,ss [2, 12]: 3.2 (1.6) ng/mL
%AUC_ex,ss [2, 13]: 2.33 (3.04) %
CLss/F [2, 13]: 76.4 (22.3) L/h
Cmin,ss [2, 13]: 5.6 (2.9) ng/mL
%AUC_ex,ss [2, 14]: 3.17 (3.44) %
CLss/F [2, 14]: 64.6 (16.7) L/h
Cmin,ss [2, 14]: 18.3 (16.8) ng/mL
Accumulation ratio (Rac) ([2]; multiple doses, range over the 50-, 100-, 200-mg groups): 0.85 to 1.3 and 0.85–1.3
Steady state reached after ([2]; once-daily dosing, 50-200 mg): four
%AUC_ex ([2]; single dose 50 mg): 1.5 (0.9) %
CL/F ([2]; single dose 50 mg): 66.6 (16.5) L/h
%AUC_ex ([2]; single dose 100 mg): 2.3 (1.4) %
CL/F ([2]; single dose 100 mg): 72.9 (26.2) L/h
%AUC_ex ([2]; single dose 200 mg): 3.2 (3.2) %
CL/F ([2]; single dose 200 mg): 63.3 (17.0) L/h
pEC50 (DPP-4 [3]; EC50 (Emax model), after a single administration, DPP-4 inhibition versus plasma concentration): 6.49
Emax,DPP-4 (Emax model) (DPP-4 [3]; after multiple doses, DPP-4 inhibition versus plasma concentration): 106.19%
Emax (DPP-4 [3]; read-out: Emax,DPP-4 (Emax model), after a single administration, DPP-4 inhibition versus plasma concentration): 120%
Emax (DPP-4 [3]; read-out: Emax,DPP-4 (Emax model), after multiple doses, DPP-4 inhibition versus plasma concentration): 106%
Correlation between DPP-4 inhibition and DBPR108 exposure (DPP-4 [3]; [15]): linear correlation was observed
maximum inhibitory efficacy of DPP-4 (DPP-4 [6]; [16]): 62.1 to 89.4%
time to Emax,DPP-4 (DPP-4 [6]; [16]): 3 to 4 h
median time to Emax of DPP-4 (DPP-4 [6]; single dose 50 mg): 2 h
median time to Emax of DPP-4 (DPP-4 [6]; single dose 100 mg): 4 h
median time to Emax of DPP-4 (DPP-4 [6]; single dose 200 mg): 6 h
Structure (SMILES): CC(C)(CC(=O)N1CCCC1)NCC(=O)N1C[C@@H](F)C[C@H]1C#N [DBPR108, (2S,4S)-1-[2-(1,1-dimethyl-3-oxo-3-pyrrolidin-1-yl-propylamino)acetyl]-4-fluoro-pyrrolidine-2-carbonitrile]
pIC50 [1]: < 7.30
Cmax ([4]; mean (SD)): 218.8 (101.8) ng/mL
t½ ([4]; mean (SD)): 8.2 (8.6) h
Tmax ([4]; median (range)): 4.48 (range 1–6) h
pIC50 [5]: 7.69 to 8.39
Glucose tolerability (diet-induced obese mice): improved glucose tolerability
pIC50 (DPP‐9): < 7.30
Active GLP-1 levels after administration (active GLP-1; after DBPR108 administration, 50-200 mg): increased
Emax,GLP-1 (active GLP-1) (active GLP-1; [12]): 5.7 (2.2) pM
Emax,GLP-1 (active GLP-1) (active GLP-1; [13]): 6.6 (2.3) pM
Emax,GLP-1 (active GLP-1) (active GLP-1; [14]): 5.8 (3.2) pM
median time to Emax,GLP-1 (active GLP-1; [16]): 6 to 7 h
median time to Emax,GLP-1 (active GLP-1; single dose 50 mg): 8 h
Emax,GLP-1 (active GLP-1) (active GLP-1; single dose 50 mg): 4.5 (1.6) pM
median time to Emax,GLP-1 (active GLP-1; single dose 100 mg): 12 h
Emax,GLP-1 (active GLP-1) (active GLP-1; single dose 100 mg): 4.8 (1.4) pM
median time to Emax,GLP-1 (active GLP-1; single dose 200 mg): 12 h
Emax,GLP-1 (active GLP-1) (active GLP-1; single dose 200 mg): 5.5 (2.1) pM
Correlation between changes in plasma active GLP-1 and DBPR108 exposure (active GLP-1; [15]): no linear correlation was noted
pIC50 (DPP‐8): < 7.30
Tolerability (Safety assessment; 50-200 mg once daily, eight doses): well tolerated
Cardiovascular adverse events (Safety assessment; all 30 patients): no cardiovascular adverse events were observed
Severe TEAEs, serious TEAEs, TEAEs leading to treatment interruption or discontinuation (Safety assessment; all 30 patients): No severe TEAEs, serious TEAEs, or TEAEs leading to treatment interruption or discontinuation occurred
TEAE white blood cell count increase, n [%] (Safety assessment; all 30 patients): 1 [3.3%]
Patients with treatment-emergent adverse events (TEAEs) (Safety assessment; all 30 patients, 50-200 mg): 20%
pIC50 (DPP‐4): 7.82
pIC50 (DPP‐2): < 7.30

Structure (SMILES): Cn1c(=O)cc(N2CCC[C@@H](N)C2)n(Cc2ccccc2C#N)c1=O [alogliptin]
Risk of pancreatitis [7]: increased risks of pancreatitis were observed

Structure (SMILES): CS(=O)(=O)n1cc2c(n1)CN([C@H]1CO[C@H](c3cc(F)ccc3F)[C@@H](N)C1)C2 [omarigliptin]
Emax,DPP-4 (DPP-4 [8]): 86.0%

Structure (SMILES): N[C@@H](CC(=O)N1CCn2c(nnc2C(F)(F)F)C1)Cc1cc(F)c(F)cc1F [sitagliptin]
Risk of pancreatitis [7]: increased risks of pancreatitis were observed
